According to ChEMBL document CHEMBL4041500, “Attenuation of Mycobacterium species through direct and macrophage mediated pathway by unsymmetrical diaryl urea” (Eur J Med Chem, 2017):
≈ marks a conversion by molar mass, not a printed value. Calls of active or inactive are those of the source. The rule behind the calls is not given here.

Legend:
[1] = tested on: Mycolicibacterium smegmatis; test: Inhibition of fattyacid biosynthesis in Mycobacterium smegmatis MC2 155 assessed as reduction in [1-14C]acetate incorporation at 5 times antibacterial MIC preincubated for 90 mins followed by [1-14C]acetate addition measured after 1 hr by liquid scintillation counting based TLC method; assay type: functional; details: str. MC2 155
[2] = tested on: Mycolicibacterium smegmatis; test: Inhibition of alpha-mycolic acid biosynthesis in Mycobacterium smegmatis MC2 155 assessed as reduction in [1-14C]acetate incorporation at 5 times antibacterial MIC preincubated for 90 mins followed by [1-14C]acetate addition measured after 1 hr by liquid scintillation counting based TLC method; assay type: functional; details: str. MC2 155
[3] = tested on: Mycobacterium tuberculosis; test: Antimycobacterial activity against Mycobacterium tuberculosis H37Rv ATCC 27294 after 7 days by microplate alamar blue assay; assay type: functional; details: H37Rv ATCC 27294, 168 h
Procedure, shortened: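 MABA run in 7H12 medium in 96-well plates for 7 days at 37 °C. Alamar Blue and Tween 80 were then added for a further 24 h. Fluorescence was read at 530/590 nm. MIC was the lowest concentration giving a 90% fluorescence (or luminescence) reduction versus controls. Luciferase reporter strains or intracellular ATP were used for compounds with background fluorescence. Isoniazid and rifampin were run as controls.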

[4] = tested on: Mycolicibacterium smegmatis; test: Antimycobacterial activity against Mycobacterium smegmatis MC2 155 after 48 hrs by serial dilution method; assay type: functional; details: str. MC2 155, 48 h
Procedure, shortened: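 M. smegmatis grown in Middlebrook 7H9 with 10% albumin–dextrose complex and 0.03% Tween80 at 37 °C. Twofold serial dilutions of compound were combined with mid-log culture diluted to OD570 0.01, giving a final range of […] in 7H9 broth. Incubated in ambient air at 37 °C for 48 h. MIC taken as the lowest concentration preventing visible growth.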

[5] = tested on: Mycolicibacterium smegmatis; test: Inhibition of alpha'-mycolic acid biosynthesis in Mycobacterium smegmatis MC2 155 assessed as reduction in [1-14C]acetate incorporation at 5 times antibacterial MIC preincubated for 90 mins followed by [1-14C]acetate addition measured after 1 hr by liquid scintillation counting based TLC method; assay type: functional; details: str. MC2 155
[6] = tested on: Peritoneal macrophage; test: Cytotoxicity against Balb/c mouse peritoneal macrophages assessed as reduction in cell viability after 48 hrs by MTT assay; assay type: cell-based
Procedure, shortened: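 Murine peritoneal macrophages, 1 × 10^6 cells/well, exposed to compound at 0.1 to 250 µg/ml in RPMI-1640 with 10% FBS for 48h. MTT (5 mg/ml) added for 3 h at 37°C, formazan dissolved in 0.04M HCl in isopropanol for 15 min at room temperature, absorbance read at 570 nm. IC50 (50% loss of viability) taken from a dose–response curve of percentage activity versus log10 concentration.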

[7] = tested on: Mycobacterium tuberculosis; test: Antimycobacterial activity against Mycobacterium tuberculosis MC2 6030 after 2 to 3 weeks by agar plate method; assay type: functional
Procedure, shortened: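 Strain mc²6030 is a pantothenate auxotroph lacking RD1, grown at 37 °C in Sauton's medium plus 20 μg/ml pantothenic acid. Serial 10-fold dilutions of actively growing culture were plated on 7H10/OADC agar with 20 μg/ml pantothenic acid and increasing compound concentrations, from 10 mg/ml DMSO stocks. Plates were held 2–3 weeks at 37 °C. MIC was the concentration inhibiting 99% of growth; isoniazid served as control.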

[8] = tested on: HepG2; test: Cytotoxicity against human HepG2 cells assessed as reduction in cell viability after 72 hrs by MTT assay; assay type: cell-based; details: hepg2, 72 h
Procedure, shortened: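 HepG2 cells grown in Eagle's MEM with 10% FBS at 37 °C and 5% CO2. Cells were scraped, resuspended at ~1 × 10^6 cells/mL, plated and left 24 h, then exposed to compound at 400 to 0.2 µg/mL for 72 h. Viability read by MTT assay. IC50 (50% loss of viability) taken from a dose–response curve versus log10 concentration.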

[9] = tested on: Mycolicibacterium smegmatis; test: Inhibition of epoxy-mycolic acid biosynthesis in Mycobacterium smegmatis MC2 155 assessed as reduction in [1-14C]acetate incorporation at 5 times antibacterial MIC preincubated for 90 mins followed by [1-14C]acetate addition measured after 1 hr by liquid scintillation counting based TLC method; assay type: functional; details: str. MC2 155
[10] = tested on: Mycolicibacterium smegmatis; test: Antimycobacterial activity against Mycobacterium smegmatis MC2 155 infected in Balb/c mouse peritoneal macrophages assessed as increase in iNOS2 mRNA expression at 5 ug/ml after 6 hrs RT-PCR method; assay type: functional; details: str. MC2 155
Procedure, shortened: (§1)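 BALB/c peritoneal macrophages were cultured 48 h in RPMI-1640 with 10% FBS. Cells at 2 × 10⁶/ml were infected with mid-log, PBS-washed mc²155 at a macrophage:bacteria ratio of 1:10 for 6 h, then washed three times. Compound was added at 5 µg/mL for another 6 h. Total RNA was taken up in Trizol, 1 µg was used for cDNA, and PCR ran 40 cycles (94 °C 45 s, 60 °C 1 min, 72 °C 1 min).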

[11] = tested on: Mycolicibacterium smegmatis; test: Antimycobacterial activity against Mycobacterium smegmatis MC2 155 infected in Balb/c mouse peritoneal macrophages assessed as upregulation of IL-12 mRNA expression at 5 ug/ml after 6 hrs RT-PCR method; assay type: functional; details: str. MC2 155; procedure, shortened: as §1
[12] = tested on: Mycolicibacterium smegmatis; test: Antimycobacterial activity against Mycobacterium smegmatis MC2 155 infected in Balb/c mouse peritoneal macrophages assessed as upregulation of IFN-gamma mRNA expression at 5 ug/ml after 6 hrs RT-PCR method; assay type: functional; details: str. MC2 155; procedure, shortened: as §1
[13] = tested on: Mycolicibacterium smegmatis; test: Antimycobacterial activity against Mycobacterium smegmatis MC2 155 infected in Balb/c mouse peritoneal macrophages assessed as downregulation of IL-10 mRNA expression at 5 ug/ml after 6 hrs RT-PCR method; assay type: functional; details: str. MC2 155; procedure, shortened: as §1

Row | SMILES | inhibition [1] | inhibition [2] | MIC90 [3] [µg/mL] | MIC [4] [µg/mL] | inhibition [5] | Activity [6] [µg/mL] | MIC99 [7] [µg/mL] | Activity [8] [µg/mL] | inhibition [9] | Activity [10] | Activity [11] | Activity [12] | Activity [13]
1 | CC(C)=CCOc1ccc(NC(=O)Nc2ccccc2)cc1 | inactive | inactive | 43.1 (≈ 145 µM) | 25 (≈ 84.4 µM) | inactive | 109.5 | 30 (≈ 101 µM) | 124.7 | inactive | – | – | – | –
2 | CC(C)=CCOc1cccc(NC(=O)Nc2cccc(C(=O)O)c2)c1 | inactive | inactive | 16.5 (≈ 48.5 µM) | 12.5 (≈ 36.7 µM) | inactive | 120.4 | – | 132.6 | Active | – | – | – | –
3 | CC(C)=CCOc1cccc(NC(=O)Nc2ccccc2C)c1 | inactive | inactive | 5.2 (≈ 16.8 µM) | 12.5 (≈ 40.3 µM) | inactive | 140.5 | 1 (≈ 3.22 µM) | 163.4 | Active | Active | Active | Active | Active
4 | CCCCOc1ccc(NC(=O)Nc2ccccc2C)cc1 | inactive | inactive | 7 (≈ 23.5 µM) | 100 (≈ 335 µM) | inactive | 125.7 | 100 (≈ 335 µM) | 130.5 | Active | – | – | – | –
5 | CC(C)=CCOc1cccc(NC(=O)Nc2cccc([N+](=O)[O-])c2)c1 | inactive | inactive | 6 (≈ 17.6 µM) | 3.21 (≈ 9.4 µM) | inactive | 94.1 | 2 (≈ 5.86 µM) | 113.7 | Active | Active | inactive | inactive | Active
6 | CC(C)=CCOc1cccc(NC(=O)Nc2cccc(C#N)c2)c1 | inactive | inactive | 9.2 (≈ 28.6 µM) | 25 (≈ 77.8 µM) | inactive | 159.4 | – | 172.6 | Active | Active | Active | Active | Active
